Read-outs that look alike come from different tables or passages of the source.
Columns and labels:
[1] = Vosoritide plasma pharmacokinetics, phase II study; assay type: in vivo, human
Summary of the method: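 Phase II, daily s.c. doses 2.5–30 µg/kg. Plasma measured by validated ELISA: murine monoclonal anti-drug IgG capture, rabbit polyclonal anti-CNP IgG detection. Full sampling on days 1, 10, 29, 85 and 183, predose and 5–180 min postdose. Non-compartmental analysis used linear-up/log-down trapezoids. Below-LLOQ values before Tmax set to zero; those after Tmax censored.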

[2] = Vosoritide plasma pharmacokinetics, phase III study; assay type: in vivo, human
Summary of the method: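 Phase III, 15 µg/kg s.c. once daily. Full plasma sampling at day 1, week 26 and week 52: predose and 5, 15, 30, 45, 60, 90 and 120 min. Sparse sampling at weeks 13 and 39. Parameters from non-compartmental analysis with linear-up/log-down trapezoids. Effects of sex, body weight, age, race and anti-drug antibodies on exposure were evaluated.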

[3] = test system: patients with achondroplasia; experiment: Change from baseline in annualized growth velocity; assay type: in vivo, human
Summary of the method: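 Phase II: once-daily subcutaneous dosing at 2.5–30 µg/kg. Change in AGV from baseline to day 183 fitted by sigmoid Emax (E0, Emax, EC50, Hill h) against individual mean Cmax or AUC0-t, each averaged per patient over all PK visit days. Phase III (15 µg/kg) exposure–AGV also analysed. Estimates given with 95% CIs.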

[4] = test system: collagen type X marker (CXM); experiment: Serum collagen type X marker; assay type: in vivo, human
Summary of the method: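 Serum CXM measured by electrochemiluminescence sandwich assay. Streptavidin plates were blocked, then coated with biotinylated anti-collagen X NC1 SOMAmer capture. Standard was recombinant human collagen X NC1; sera diluted 1:100. Detection used ruthenium-labelled mouse mAb. Values read from a 4PL curve (1/Y² weighting); LOD 914 pg/mL neat serum. Individual mean CXM (day 10–183, phase II) fitted by sigmoid Emax versus individual mean Cmax or AUC0-t.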

[5] = biological target: urine cGMP (activity through the target receptor NPR-B); experiment: Urine cGMP normalized to creatinine; assay type: in vivo, human
Summary of the method: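 Urine collected predose and 1, 2 and 4 h postdose. Phase II: initial 6 months plus months 12, 18 and 24. Phase III: days 1–3 and weeks 6, 26 and 52. cGMP measured (LLOQ 138 pmol/mL neat urine) and normalised to creatinine. Maximum postdose increase is taken over the same-visit predose value; negative if predose is maximal. Fitted against visit-matched Cmax/AUC (non-estimable set to zero): sigmoid Emax (phase II) or Emax with h=1 (phase III).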

[6] = test system: total anti-vosoritide antibody (TAb); experiment: Total anti-vosoritide antibodies; assay type: in vivo, human; details: phase III; p > 0.8 for difference in estimated mean Cmax and AUC0-∞ by TAb status, t-test
NPR-B = experiment: Vosoritide-neutralizing antibodies; assay type: cell-based, human; details: phase III, all time points tested
Summary of the method: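 Run only on confirmed TAb-positive sera. Frozen NIH/3T3 cells cultured overnight (DMEM high glucose + 10% FBS, 37°C, 5% CO2). Cells stimulated with 5 ng/mL drug in diluted serum; cellular cGMP read by ELISA, where signal is inverse to cGMP. Screening cut point: upper 95th percentile of pretreatment sera. Positives confirmed by immunodepletion on drug-conjugated magnetic beads. LOD 227 ng/mL.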

[7] = test system: patients with achondroplasia; assay type: in vivo, human; details: phase II, initial 6 months, visit-matched; the single patient with high exposure
[8] = test system: patients with achondroplasia; details: phase II, children with achondroplasia, daily dose of 15 µg/kg, up to 42 months; cited from earlier work
[9] = endogenous CNP in humans; cited from earlier work
[10] = phase II, the single patient with high individual mean exposure

With `CC[C@H](C)[C@@H]1NC(=O)[C@H](CCCNC(=N)N)NC(=O)[C@H](CC(=O)O)NC(=O)[C@H](CC(C)C)NC(=O)[C@H](CCCCN)NC(=O)[C@H](CC(C)C)NC(=O)CNC(=O)[C@H](Cc2ccccc2)NC(=O)[C@@H](NC(=O)CNC(=O)[C@H](CCCCN)NC(=O)[C@H](CO)NC(=O)[C@H](CC(C)C)NC(=O)CNC(=O)[C@H](CCCCN)NC(=O)[C@H](CCCCN)NC(=O)[C@H](CC(N)=O)NC(=O)[C@H](C)NC(=O)CNC(=O)[C@H](CCCCN)NC(=O)[C@H](Cc2ccc(O)cc2)NC(=O)[C@H](CCCCN)NC(=O)[C@H](CCCNC(=N)N)NC(=O)[C@H](C)NC(=O)[C@H](CC(N)=O)NC(=O)[C@@H]2CCCN2C(=O)[C@H](Cc2c[nH]cn2)NC(=O)[C@H](CCC(=O)O)NC(=O)[C@H](CCC(N)=O)NC(=O)CNC(=O)[C@@H]2CCCN2)CSSC[C@@H](C(=O)O)NC(=O)CNC(=O)[C@H](CC(C)C)NC(=O)CNC(=O)[C@H](CO)NC(=O)[C@H](CCSC)NC(=O)[C@H](CO)NC(=O)CNC1=O` [vosoritide] as the compound, how does the “increase in vosoritide exposure with dose” value ([1]; doses from 2.5 to 30 μg/kg) read?
The value was “greater than proportional”.

And the Cmax ([1]; human, plasma, sc, 2.5 ug/kg)?
The Cmax was 0.549 ng/mL.

What about the Tmax ([1]; human, plasma, sc, 2.5 ug/kg) of the same compound?
Its Tmax is 5 min.

What about the Cmax ([1]; human, plasma, sc, 7.5 ug/kg) of the same compound?
Its Cmax is 1.36 ng/mL.

What about the Tmax ([1]; human, plasma, sc, 7.5 ug/kg) of the same compound?
The Tmax was 13.7 min.

And the CL/F ([1]; human, plasma, sc, 15 ug/kg)?
The CL/F was 83.7 mL/min/kg.

What about the Cmax ([1]; human, plasma, sc, 15 ug/kg) of the same compound?
Its Cmax is 4.75 ng/mL.

What about the Tmax ([1]; human, plasma, sc, 15 ug/kg) of the same compound?
Its Tmax is 15.8 min.

And the Vd/F ([1]; human, plasma, sc, 15 ug/kg)?
The Vd/F was 2.56 L/kg.

What about the half-life ([1]; human, plasma, sc, 15 ug/kg) of the same compound?
The half-life was 24.4 min.

What about the Cmax ([1]; human, plasma, sc, 30 ug/kg) of the same compound?
Its Cmax is 16.8 ng/mL.

What about the “Cmax at one visit of one patient” value ([1]; phase II, single patient with high exposure, left out of the figure) of the same compound?
The value was 839 ng/mL.

What about the “impact of sex on plasma Cmax or AUC0-60min” value [2] of the same compound?
The value was “no apparent impact”.

And the “accumulation with once-daily dosing” value ([2]; 15 µg/kg s.c. once daily, 52 weeks)?
Its value is “No evidence of accumulation”.

What about the Vz/F ([2]; 15 µg/kg s.c. once daily, Week 52, plasma ECLA, NCA, mean) of the same compound?
The Vz/F was 2.91 L/kg.

What about the “relationship of plasma AUC0-60min with body weight and age” value ([2]; linear regression, p < 0.001) of the same compound?
Its value is “positively correlated”.

What about the “correlation between plasma exposure and change in AGV” value ([3]; phase II, 24 months of daily dosing, 15 and 30 µg/kg, linear regression, p = 0.34 for Cmax, p = 0.50 for AUC0-60min) of the same compound?
The value was “no significant correlation”.

And the “change in annualized growth velocity from baseline to day 183 of one patient” value [3, 10]?
Its value is 3.56 cm/year.

What about the “relationship between exposure and changes in AGV” value ([3]; phase III, 15 µg/kg, baseline to week 52, linear regression, p = 0.52 for Cmax, p = 0.54 for AUC0-60min) of the same compound?
Its value is “lack of relationship”.

And the “EC50 (AUC0-t producing half maximal effect), change in AGV” value ([3]; sigmoid Emax model vs individual mean AUC0-t, baseline to day 183, phase II, MPE)?
Its value is 20,500 pg-min/mL.

What about the “correlation between plasma exposure and mean CXM concentration” value ([4]; phase II, 24 months of daily dosing, 15 and 30 µg/kg, linear regression, p = 0.98 for Cmax, p = 0.99 for AUC0-60min) of the same compound?
Its value is “no significant correlation”.

And the “mean CXM from day 10 to day 183 of one patient” value [4, 10]?
The value was 12,200 pg/mL.

And the “relationship between exposure and mean CXM concentrations” value ([4]; phase III, 15 µg/kg, week 13 to week 52, linear regression, p = 0.74 for Cmax, p = 0.58 for AUC0-60min)?
The value was “lack of relationship”.

And the “EC50 (AUC0-t producing half maximal effect on CXM)” value ([4]; sigmoid Emax model vs individual mean AUC0-t, day 10 to day 183, phase II, MPE)?
Its value is 51700 pg·min/mL.

What about the “EC50 (AUC0-60min producing half maximal effect on cGMP/Cr)” value ([5]; Emax model (h = 1) vs visit-matched AUC0-60min, phase III, 15 µg/kg, MPE) of the same compound?
Its value is 479000 pg·min/mL.

What about the “Emax, maximum postdose increase in urine cGMP/Cr” value ([5]; Emax model (h = 1) vs visit-matched Cmax, phase III, 15 µg/kg, MPE (95% CI)) of the same compound?
Its value is 18,160 (13,800–22,600) pmol/mg Cr.

What about the “maximum change from pre-dose cGMP/Cr of one patient” value ([5]; phase II, initial 6 months, visit-matched, the single patient with high exposure) of the same compound?
Its value is 8190 pmol/mg Cr.

What about the “EC50 (AUC0-t producing half maximal effect on cGMP/Cr)” value ([5]; sigmoid Emax model vs visit-matched AUC0-t, initial 6 months of phase II, MPE) of the same compound?
Its value is 222000 pg·min/mL.

And the “impact of serum TAb on plasma exposure of vosoritide (Cmax and AUC0-∞)” value [6]?
The value was “no apparent impact”.

And the “NAb status of TAb-positive patients” value (NPR-B)?
Its value is “negative”.

And the “maximum decrease in DBP of one patient” value [7]?
Its value is −2 mmHg.

What about the “maximum decrease in SBP of one patient” value [7] of the same compound?
Its value is −7 mmHg.

What about the “maximum increase in HR of one patient” value [7] of the same compound?
The value was 39 bpm.

And the “sustained mean increase in annualized growth velocity (AGV) above baseline” value [8]?
Its value is 1.55 cm/year.

For C-type natriuretic peptide [CNP], which half-life [9] is on record?
Its half-life is 2.6 min.

Reference: paper PMC8813707 (Clinical Pharmacokinetics, 2021)
